Data set [1] concerns SMMC-7721. As to the kind of experiment: Cytotoxicity against human SMMC-7721 cells assessed as reduction in cell viability incubated for 24 hrs by MTT assay. In kind it is functional, cell-based. The note with it: SMMC-7721, 24 h. The essentials:
(§1)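 Cells kept at 37 °C in 5% CO₂. HepG2 grown in DMEM with 10% serum; HHL-5, LO2 and SMMC-7721 in 1640 medium with 10% serum. Seeded, grown 24 h, then exposed 24 h to 10, 5, 2.5, 1.25, 0.625 and 0.3125 µg/mL. MTT (5 mg/mL) added for 4 h at 37 °C; formazan dissolved in DMSO, OD read at 570 nm. IC50 averaged from three replicates.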

Data set [2] concerns L02. As to the kind of experiment: Cytotoxicity against human L02 cells assessed as reduction in cell viability incubated for 24 hrs by MTT assay. In kind it is cell-based. The note with it: L02, 24 h. The essentials:
as §1

The subject of data set [3] is RAW264.7. As to the kind of experiment: Cytotoxicity against mouse RAW264.7 cells assessed as reduction in cell viability at 5 uM incubated for 24 hrs by MTT assay. In kind it is cell-based. The conditions noted are these: raw264.7, 24 h. For orientation: Formazan colour is commonly taken as a measure of viable cells.
Data set [4] relates to HepG2. Nature of the data set: Cytotoxicity against human HepG2 cells assessed as reduction in cell viability incubated for 24 hrs by MTT assay. In kind it is functional, cell-based. The conditions noted are these: HepG2, 24 h. The essentials: as §1
In data set [5] the test system is RAW264.7. As to the kind of experiment: Antiinflammatory activity against mouse RAW264.7 cells assessed as LPS-induced TNF-alpha at 5 uM pretreated for 2 hrs followed by LPS stimulation and measured after 22 hrs by ELISA (reference value: 0 %). The note with it: time 24 hrs. In kind it is functional. For orientation: ELISA stands for enzyme-linked immunosorbent assay.

Data set [6] deals with RAW264.7. As to the kind of experiment: Antiinflammatory activity against mouse RAW264.7 cells assessed as LPS-induced IL-6 at 5 uM pretreated for 2 hrs followed by LPS stimulation and measured after 22 hrs by ELISA relative to control (reference value: 0 %). The class given is functional. The conditions noted are these: time 24 hrs.
Data set [7] in a line: Cytotoxicity against human HHL-5 cells assessed as reduction in cell viability incubated for 24 hrs by MTT assay. The note with it: HHL-5, 24 h. In kind it is cell-based. The essentials: as §1

For 30 compounds, IC50, Activity and inhibition results are on record in ChEMBL document CHEMBL4680257, “Discovery of novel NF-кB inhibitor based on scaffold hopping: 1,4,5,6,7,8-hexahydropyrido[4,3-d]pyrimidine” (Eur J Med Chem, 2020).

Structures are written as SMILES.

For the compound `Cl.NC1=NC(c2cccc(F)c2)C2=C(N1)/C(=C/c1cccc(F)c1)CN(S(=O)(=O)c1ccc(F)cc1)C2` (stereo not given), the half-maximal inhibitory concentration (IC50) (commonly the point on the concentration scale where inhibition reaches its midpoint) came to 4.8 µM in data set [1], 18.8 µM in data set [2], 12.4 µM in data set [4] and 12.9 µM in data set [7]. Also, in data set [3], the Activity result was “Non-Toxic”. The inhibition (commonly the relative decrease from the control value, in per cent) at 5 µM in data set [5] came to 71.6%; in data set [6], 74.9%.

Consider `Cc1ccc(S(=O)(=O)N2C/C(=C\c3ccccc3F)C(=O)/C(=C/c3ccccc3F)C2)cc1`, for which the IC50 worked out at 4.1 µM in data set [1], 16.7 µM in data set [2], 14.2 µM in data set [4] and 7.9 µM in data set [7]. Further, in data set [3], the Activity entry is given as “Non-Toxic”.

Consider `CC(=O)Nc1ccc(S(=O)(=O)N2C/C(=C\c3ccccc3F)C(=O)/C(=C/c3ccccc3F)C2)cc1`, for which the Activity entry in data set [3] was “Non-Toxic”. The IC50 in data set [4] came to 5.2 µM; in data set [7], 13.6 µM.

As for `Cc1ccc(S(=O)(=O)N2C/C(=C\c3cccc(F)c3)C(=O)/C(=C/c3cccc(F)c3)C2)cc1`, the IC50 in data set [1] was 18.1 µM; in data set [2], 15.7 µM; in data set [4] it was 3.5 µM; in data set [7] it was 11.2 µM. Besides, in data set [3], the Activity result was “Non-Toxic”.

For `Cl.NC1=NC(c2ccccc2F)C2=C(N1)/C(=C/c1ccccc1F)CN(S(=O)(=O)c1ccc(Cl)cc1)C2` (stereo not given), the half-inhibitory concentration (IC50) in data set [1] was 4.9 µM; in data set [2], 11.5 µM; in data set [4] it was 12.2 µM; in data set [7], 9.1 µM. In addition, in data set [3], the Activity entry is reported as “Non-Toxic”. Besides, the inhibition at 5 µM in data set [5] was found to be 83%; in data set [6], 81.5%.

`O=C1/C(=C/c2ccc(F)cc2)CN(S(=O)(=O)c2ccc(C(F)(F)F)cc2)C/C1=C\c1ccc(F)cc1`: the IC50 in data set [1] was found to be 4.4 µM; in data set [2], 13.5 µM; in data set [4], 3.2 µM; in data set [7] it was 16.1 µM. The Activity result in data set [3] is “Non-Toxic”.

As for `O=C1/C(=C/c2ccc(F)cc2)CN(S(=O)(=O)c2ccc(F)cc2)C/C1=C\c1ccc(F)cc1`, the half-inhibitory concentration (IC50) was 14.7 µM in data set [1], 14.8 µM in data set [2], 8.1 µM in data set [4] and 11.7 µM in data set [7]. Besides, the Activity result in data set [3] is “Non-Toxic”.

Take `O=C1/C(=C/c2ccccc2F)CN(S(=O)(=O)c2ccc(C(F)(F)F)cc2)C/C1=C\c1ccccc1F`: the IC50 was 5.2 µM in data set [1], 16.2 µM in data set [2], 4.9 µM in data set [4] and 15.3 µM in data set [7]. The Activity entry in data set [3] is listed as “Non-Toxic”.

Consider `Cc1ccc(S(=O)(=O)N2C/C(=C\c3ccc(F)cc3)C(=O)/C(=C/c3ccc(F)cc3)C2)cc1`, for which the concentration for half-maximal inhibition (IC50) amounted to 5 µM in data set [1], 14 µM in data set [2], 4.5 µM in data set [4] and 6 µM in data set [7]. In addition, in data set [3], the Activity entry is recorded as “Non-Toxic”.

Consider `O=C1/C(=C/c2ccccc2F)CN(S(=O)(=O)c2ccccc2)C/C1=C\c1ccccc1F`, for which the concentration for half-maximal inhibition (IC50) in data set [1] is 5.7 µM; in data set [2] it was 17.6 µM; in data set [4], 15.9 µM; in data set [7], 27.2 µM. In addition, in data set [3], the Activity entry is “Non-Toxic”.

For `O=C1/C(=C/c2cccc(F)c2)CN(S(=O)(=O)c2ccc(Br)cc2)C/C1=C\c1cccc(F)c1`, the IC50 in data set [1] amounted to 11.7 µM; in data set [2], 15.8 µM; in data set [4], 7.7 µM; in data set [7] it was 16.5 µM. In addition, the Activity result in data set [3] is on record as “Non-Toxic”.

Consider `O=C1/C(=C/c2ccc(F)cc2)CN(S(=O)(=O)c2ccc(Br)cc2)C/C1=C\c1ccc(F)cc1`, for which the 50% inhibitory concentration (IC50) in data set [1] was 11.5 µM; in data set [2], 16.4 µM; in data set [4], 8 µM; in data set [7], 17.1 µM. In data set [3], the Activity entry is reported as “Non-Toxic”.

Turning to `N#Cc1ccc(S(=O)(=O)N2C/C(=C\c3ccc(F)cc3)C(=O)/C(=C/c3ccc(F)cc3)C2)cc1`, the IC50 stood at 15 µM in data set [1], 14.7 µM in data set [2], 9.8 µM in data set [4] and 14.6 µM in data set [7]. In data set [3], the Activity result is “Non-Toxic”.

As to `O=C1/C(=C/c2cccc(F)c2)CN(S(=O)(=O)c2ccc(C(F)(F)F)cc2)C/C1=C\c1cccc(F)c1`, the IC50 was 4.2 µM in data set [1], 18 µM in data set [2], 2.4 µM in data set [4] and 13.4 µM in data set [7]. The Activity entry in data set [3] was “Non-Toxic”.

For `O=C1/C(=C/c2ccccc2F)CN(S(=O)(=O)c2ccc(Cl)cc2)C/C1=C\c1ccccc1F`, the half-inhibitory concentration (IC50) in data set [1] stood at 4.5 µM; in data set [2], 14.1 µM; in data set [4], 10.9 µM; in data set [7], 9.6 µM. Further, in data set [3], the Activity result was “Non-Toxic”.

Regarding `N#Cc1ccc(S(=O)(=O)N2C/C(=C\c3ccccc3F)C(=O)/C(=C/c3ccccc3F)C2)cc1`, the 50% inhibitory concentration (IC50) in data set [1] is 14.6 µM; in data set [2], 11 µM; in data set [4], 16.5 µM; in data set [7], 13.6 µM. In addition, the Activity result in data set [3] is reported as “Non-Toxic”.

As to `O=C1/C(=C/c2ccc(F)cc2)CN(S(=O)(=O)c2ccc([N+](=O)[O-])cc2)C/C1=C\c1ccc(F)cc1`, the IC50 was 5 µM in data set [1], 16.2 µM in data set [2], 5.4 µM in data set [4] and 7.8 µM in data set [7]. Besides, the Activity entry in data set [3] is given as “Non-Toxic”.

In the case of `N#Cc1ccc(S(=O)(=O)N2C/C(=C\c3cccc(F)c3)C(=O)/C(=C/c3cccc(F)c3)C2)cc1`, the 50% inhibitory concentration (IC50) in data set [1] came to 4.5 µM; in data set [2], 15.5 µM; in data set [4], 2.6 µM; in data set [7], 7.5 µM. Also, in data set [3], the Activity result is “Non-Toxic”.

`O=C1/C(=C/c2cccc(F)c2)CN(S(=O)(=O)c2ccc([N+](=O)[O-])cc2)C/C1=C\c1cccc(F)c1`: the IC50 was determined as 15.3 µM in data set [1], 10.7 µM in data set [2], 8.1 µM in data set [4] and 14.5 µM in data set [7]. The Activity entry in data set [3] is listed as “Non-Toxic”.

For the compound `O=C1/C(=C/c2ccccc2F)CN(S(=O)(=O)c2ccc(Br)cc2)C/C1=C\c1ccccc1F`, the half-inhibitory concentration (IC50) in data set [1] was determined as 5.2 µM; in data set [2], 16.2 µM; in data set [4], 13.7 µM; in data set [7], 14 µM. Also, the Activity entry in data set [3] is given as “Non-Toxic”.

On to `O=C1/C(=C/c2cccc(F)c2)CN(S(=O)(=O)c2ccc(Cl)cc2)C/C1=C\c1cccc(F)c1`, for which the IC50 in data set [1] stood at 7.8 µM; in data set [2], 15.7 µM; in data set [4] it was 13.1 µM; in data set [7], 10.8 µM. The Activity entry in data set [3] was “Non-Toxic”.

Turning to `CC(=O)Nc1ccc(S(=O)(=O)N2C/C(=C\c3ccc(F)cc3)C(=O)/C(=C/c3ccc(F)cc3)C2)cc1`, the 50% inhibitory concentration (IC50) in data set [1] amounted to 9.8 µM; in data set [2] it was 19.4 µM; in data set [4], 7.4 µM; in data set [7], 15 µM. Moreover, the Activity entry in data set [3] is given as “Non-Toxic”.

For the compound `O=C1/C(=C/c2ccccc2F)CN(S(=O)(=O)c2ccc([N+](=O)[O-])cc2)C/C1=C\c1ccccc1F`, the IC50 in data set [1] worked out at 6.2 µM; in data set [2] it was 15.5 µM; in data set [4] it was 16.5 µM; in data set [7], 6.6 µM. For the same compound, in data set [3], the Activity entry was “Non-Toxic”.

On to `COc1cccc2c1C(=O)c1c(O)c3c(c(O)c1C2=O)C[C@@](O)(C(=O)CO)C[C@@H]3O[C@H]1C[C@H](N)[C@H](O)[C@H](C)O1` [DOXORUBICIN], for which the values for the concentration for half-maximal inhibition (IC50) in data set [2], in data set [4] and in data set [7] were 13.8 µM, 1 µM and 12.2 µM, respectively.

For `O=C1/C(=C/c2ccc(F)cc2)CN(S(=O)(=O)c2ccc(Cl)cc2)C/C1=C\c1ccc(F)cc1`, the IC50 in data set [1] was 7 µM; in data set [2] it was 15.5 µM; in data set [4], 4.5 µM; in data set [7], 17.7 µM. In addition, the Activity result in data set [3] is “Non-Toxic”.

For `CC(=O)Nc1ccc(S(=O)(=O)N2C/C(=C\c3cccc(F)c3)C(=O)/C(=C/c3cccc(F)c3)C2)cc1`, the IC50 is 10.3 µM in data set [1], 17.5 µM in data set [2], 11.1 µM in data set [4] and 17 µM in data set [7]. Further, the Activity result in data set [3] is reported as “Non-Toxic”.

For the compound `O=C1/C(=C/c2cccc(F)c2)CN(S(=O)(=O)c2ccccc2)C/C1=C\c1cccc(F)c1`, the concentration for half-maximal inhibition (IC50) came out at 12.9 µM in data set [1], 16.2 µM in data set [2], 3.4 µM in data set [4] and 17.1 µM in data set [7]. Besides, the Activity result in data set [3] is “Non-Toxic”.

In the case of `O=C1/C(=C/c2ccc(F)cc2)CN(S(=O)(=O)c2ccccc2)C/C1=C\c1ccc(F)cc1`, the half-maximal inhibitory concentration (IC50) in data set [1] is 9.1 µM; in data set [2] it was 18.8 µM; in data set [4], 18.8 µM; in data set [7], 7.7 µM. Also, in data set [3], the Activity entry is given as “Non-Toxic”.

On to `O=C1/C(=C/c2ccccc2F)CN(S(=O)(=O)c2ccc(F)cc2)C/C1=C\c1ccccc1F`, for which the concentration for half-maximal inhibition (IC50) turned out to be 7.7 µM in data set [1], 17.5 µM in data set [2], 8 µM in data set [4] and 14.5 µM in data set [7]. The Activity result in data set [3] was “Non-Toxic”.

As for `O=C1/C(=C/c2cccc(F)c2)CN(S(=O)(=O)c2ccc(F)cc2)C/C1=C\c1cccc(F)c1`, the 50% inhibitory concentration (IC50) in data set [1] stood at 13.5 µM; in data set [2], 21.9 µM; in data set [4], 5 µM; in data set [7], 15.4 µM. Besides, the Activity result in data set [3] is on record as “Non-Toxic”.
